Test results taken from ChEMBL document CHEMBL1147141, “Potent nonpeptide antagonists of the bradykinin B1 receptor: structure-activity relationship studies with novel diaminochroman carboxamides” (J Med Chem, 2007).

Columns and labels:
[1] = Oral bioavailability in Sprague-Dawley rat at 3 mg/kg, po; type: ADME, organism-based; conditions: in vivo
[2] = Metabolic stability in human liver microsomes; type: ADME, Microsome; conditions: read-out: Stability
[3] = Clearance in Sprague-Dawley rat at 1 mg/kg, iv; type: ADME, organism-based; set-up: dose 1 mg/kg, route intravenous; conditions: in vivo
In short: (§1)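 Male Sprague-Dawley rats (225-280 g) with femoral and jugular vein cannulae were fasted overnight. They received an i.v. bolus of 1 mg/kg in 100% DMSO, prepared on the dosing day, n = 3. Blood was drawn via jugular cannula over 6 or 8 h into heparin. Plasma was acetonitrile-precipitated and measured by LC-MS/MS (positive MRM). Parameters were noncompartmental and reported with SEM.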

[4] = Metabolic stability in rat liver microsomes; type: ADME, Microsome; conditions: read-out: Stability
[5] = biological target: T1, B1 bradykinin receptor (Rattus norvegicus, UniProt P97583); experiment: Antagonist activity at rat bradykinin B1 receptor; type: functional
T1 sequence (P97583 whole entry): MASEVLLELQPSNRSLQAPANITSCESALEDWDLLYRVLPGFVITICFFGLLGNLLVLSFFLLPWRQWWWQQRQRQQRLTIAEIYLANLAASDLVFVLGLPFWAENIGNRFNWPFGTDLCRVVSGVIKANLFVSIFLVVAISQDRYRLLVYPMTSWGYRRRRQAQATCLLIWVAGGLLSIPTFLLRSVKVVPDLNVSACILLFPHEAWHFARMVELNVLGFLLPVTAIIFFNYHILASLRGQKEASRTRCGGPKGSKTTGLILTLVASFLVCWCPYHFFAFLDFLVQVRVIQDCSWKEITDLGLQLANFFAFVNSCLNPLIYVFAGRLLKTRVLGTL

[6] = test system: Oryctolagus cuniculus; experiment: Antinociceptive effect in subcutaneously dosed New Zealand rabbit assessed as reversal of carrageenan-induced hyperalgesia administered 2 hrs after carrageenan challenge; type: functional, organism-based
In short: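 Male New Zealand white rabbits (500-700 g), right hind paw injected with lambda carrageenan (3% in saline, 200 µL). Three punctate mechanical withdrawal readings were taken before and at 3 h post-carrageenan. Antagonist was given s.c. at 1 mL/kg, at 2 h (20% Captisol vehicle) or 2.5 h (PBS vehicle, peptide) post-carrageenan. Post minus pre threshold gave a difference score, converted to %MPE with the vehicle group as Emin and 0 as Emax. Analysed by one-factor ANOVA and Dunnett's test.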

[7] = Half life in Sprague-Dawley rat at 1 mg/kg, iv; type: ADME, organism-based; set-up: dose 1 mg/kg, route intravenous; conditions: in vivo; in short: as §1
[8] = biological target: T2, B1 bradykinin receptor (Oryctolagus cuniculus, UniProt P48748); experiment: Antagonist activity at rabbit bradykinin B1 receptor; type: functional
T2 sequence (P48748 whole entry): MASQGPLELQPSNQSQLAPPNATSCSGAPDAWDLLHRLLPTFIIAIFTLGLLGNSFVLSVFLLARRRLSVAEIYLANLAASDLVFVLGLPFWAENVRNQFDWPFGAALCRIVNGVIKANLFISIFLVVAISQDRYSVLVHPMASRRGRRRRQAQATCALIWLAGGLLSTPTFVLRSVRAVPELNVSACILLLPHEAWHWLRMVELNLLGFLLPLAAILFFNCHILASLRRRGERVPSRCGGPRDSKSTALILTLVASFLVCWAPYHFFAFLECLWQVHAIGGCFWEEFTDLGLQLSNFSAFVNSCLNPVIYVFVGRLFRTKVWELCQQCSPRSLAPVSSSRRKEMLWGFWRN

[9] = test system: Oryctolagus cuniculus; experiment: Reduction of DAK10-induced hypotension in subcutaneously dosed New Zealand rabbit blood pressure model; type: functional, organism-based
In short: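 New Zealand white rabbits (2.0-3.0 kg, n = 1/dose) were given LPS 25 µg/kg i.v. 5 h before the study to induce B1 receptors. Under anesthesia, both carotids were catheterized to record mean arterial pressure and to give DAK. Baseline was set by two i.v. bolus injections of 1 µg DAK. Antagonist was then given s.c. (1, 2, 4, 10 or 20 mpk). At 30 and 75 min, blood was drawn for plasma levels and the DAK response was re-measured, expressed as % hypotensive response.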

[10] = Volume of distribution at steady state in Sprague-Dawley rat at 1 mg/kg, iv; type: ADME, organism-based; set-up: dose 1 mg/kg, route intravenous; conditions: in vivo, read-out: Vss; in short: as §1
[11] = Oral bioavailability in Sprague-Dawley rat at 10 mg/kg, po; type: ADME, organism-based; conditions: in vivo
In short: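 Male Sprague-Dawley rats (225-280 g), cannulated and fasted overnight, were dosed by oral gavage at 10 mg/kg in 1% Tween 80, 2% HPMC, prepared 24-48 h before dosing, n = 3. Jugular blood was sampled over 6 or 8 h. Plasma was analysed by LC-MS/MS and parameters derived noncompartmentally.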

For `O=C(C[C@@H](NS(=O)(=O)c1ccc2ccccc2c1)c1ccccc1)N[C@@H]1CCOc2cc(CN3CCCCC3)ccc21`, the bioavailability [1] was 4%, the microsomal CLint [2] was 688 µL/min/mg and the clearance [3] was 84.1 mL/min/kg. The microsomal CLint [4] was 390 µL/min/mg.

With `O=C(C[C@@H](NS(=O)(=O)c1cccc(C(F)(F)F)c1)c1ccc(F)cc1)N[C@@H]1CCOc2cc(CN3CCCCC3)ccc21` the Ki [5] was 127 nM (antagonist), the Activity [6] was “Dose-dependent effect” and the half-life [7] was 2.5 h. For the same compound, the IC50 [8] was 10.4 nM (antagonist), the Activity [9] was “Dose-dependent effect” and the Vd [10] was 4.64 L/kg. For the same compound, the clearance [3] was 24.8 mL/min/kg, the bioavailability [11] was 13% and the microsomal CLint [4] was 216 µL/min/mg.
